Data set [1] has as its target Human immunodeficiency virus type 1 reverse transcriptase (Human immunodeficiency virus 1, UniProt Q72547). Kind of data set: Inhibition of wild-type HIV1 subtype B reverse transcriptase assessed as incorporation of [3H]dTTP. Put shortly:
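Recombinant clade B HIV-1 WT RT p66/p51, co-expressed with protease in E. coli, affinity-purified and active-site titrated. Diphosphate forms assayed on activated calf thymus DNA with [3H]dTTP. Aliquots spotted in duplicate on DE81 discs, washed with ammonium formate pH 8.0 and ethanol, then scintillation counted. IC50 averaged over ≥3 independent experiments.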

Data set [2] concerns Human immunodeficiency virus 1. Kind of data set: Antiviral activity against 100 TCID50 wild-type Human immunodeficiency virus 1 3B infected in CEM cells assessed as inhibition of syncytia formation after 4 days by microscopic analysis. The data set is classed as functional, organism-based. The note with it: CCRF-CEM, 96 h. Put shortly: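 Human CEM cells (~3 × 10^5 cells/cm3) infected with 100 CCID50/mL HIV-1 IIIB and seeded into wells holding compound dilutions. After 4 days at 37 °C, giant-cell (syncytium) formation was scored microscopically. EC50 is the concentration inhibiting syncytia formation by 50%.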

For data set [3], the system named is Human immunodeficiency virus 2. As to the kind of experiment: Antiviral activity against 100 TCID50 wild-type Human immunodeficiency virus type 2 ROD infected in C8166 cells assessed as inhibition of syncytia formation after 4 days by microscopic analysis. The settings on record: Human immunodeficiency virus 2, ISOLATE ROD, C8166, 96 h. The data set is classed as functional, organism-based.

In data set [4] the test system is CCRF-CEM. As to the kind of experiment: (§1) Cytotoxicity against human CEM cells. The data set is classed as cell-based. The note with it: ccrf-cem. The procedure, abridged: (§2)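 Mock-infected CEM cells cultured alongside the anti-HIV assay with compound dilutions for 4 days at 37 °C. CC50 is the concentration inhibiting CEM cell proliferation by 50%.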
The subject of data set [5] is Human immunodeficiency virus 1. As to the kind of experiment: Antiviral activity against 125 TCID50 wild type HIV1 LAI infected in human H9 cells assessed as reduction in viral replication measured on day 7 post infection by reverse transcriptase activity. The note with it: Human immunodeficiency virus 1, LAI, H9, 168 h. It counts as functional, organism-based. The procedure, abridged:
(§3)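 PHA-P-activated PBMC (1.5 × 10^5; donor cells stimulated 3 days with 1 μg/mL PHA-P plus 5 IU/mL IL-2) or H9 cells (5 × 10^5) in RPMI-1640/10% FCS. Cells pre-treated 30 min with graded compound concentrations, then infected with HIV-1 LAI (100 or 125 TCID50). Supernatant RT activity read on day 7. EC50 from quadratic fit of % inhibition; triplicates, PBMC repeated with a second donor.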

The subject of data set [6] is Human immunodeficiency virus 1. Kind of data set: Antiviral activity against 6250 TCID50 wild type HIV1 LAI infected in human H9 cells assessed as reduction in viral replication measured on day 7 post infection by reverse transcriptase activity. It counts as functional, organism-based. The note with it: Human immunodeficiency virus 1, LAI, H9, 168 h. Put shortly: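 H9 cells in RPMI-1640/10% FCS given graded compound concentrations, then infected with a high inoculum of 6250 TCID50 HIV-1 LAI. Supernatant reverse transcriptase activity measured on day 7 post infection. EC50 taken as the concentration giving 50% reduction of viral replication.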

Data set [7] relates to Human immunodeficiency virus 1. Kind of data set: Antiviral activity against 100 TCID50 wild type HIV1 LAI infected in human PBMC assessed as reduction in viral replication measured on day 7 post infection by reverse transcriptase activity. It counts as functional, organism-based. The settings on record: Human immunodeficiency virus 1, LAI, 168 h. The procedure, abridged: as §3

Data set [8] is described as follows: Cytotoxicity against […]-activated human PBMC on day 7 by MTT assay. It counts as cell-based. The procedure, abridged:
(§4)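 Uninfected PHA-P-activated PBMC and H9 cells exposed to graded compound concentrations. Viability by MTT on day 7. CC50 from quadratic fit of % viability against concentration; triplicates.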

Data set [9] relates to Human immunodeficiency virus 1. Kind of data set: Antiviral activity against HIV1 clade A isolate 4113 infected in human H9 cells assessed as inhibition of viral replication. The data set is classed as functional, organism-based. The settings on record: Human immunodeficiency virus 1, clade A isolate 4113, H9. The procedure, abridged: (§5)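 H9 cells infected with HIV-1 clinical isolates of clades A, B, C, D, A/E, F and G, in the presence of graded compound concentrations. EC50 is the concentration reducing viral replication by 50%.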

For data set [10], the system named is Human immunodeficiency virus 1. As to the kind of experiment: Antiviral activity against HIV1 clade B isolate 2101 infected in human H9 cells assessed as inhibition of viral replication. The settings on record: Human immunodeficiency virus 1, clade B isolate 2101, H9. It counts as functional, organism-based. Put shortly: as §5
For data set [11], the system named is Human immunodeficiency virus 1. As to the kind of experiment: Antiviral activity against HIV1 clade B isolate 2056 infected in human H9 cells assessed as inhibition of viral replication. It counts as functional, organism-based. The settings on record: Human immunodeficiency virus 1, clade B isolate 2056, H9. The procedure, abridged: as §5
The subject of data set [12] is Human immunodeficiency virus 1. As to the kind of experiment: Antiviral activity against HIV1 clade B isolate 1722 infected in human H9 cells assessed as inhibition of viral replication. It counts as functional, organism-based. The settings on record: Human immunodeficiency virus 1, clade B isolate 1722, H9. The procedure, abridged:
as §5

The test system of data set [13] is Human immunodeficiency virus 1. As to the kind of experiment: Antiviral activity against HIV1 clade C isolate 2914 infected in human H9 cells assessed as inhibition of viral replication. The note with it: Human immunodeficiency virus 1, clade C isolate 2914, H9. It counts as functional, organism-based. Put shortly: as §5
The test system of data set [14] is Human immunodeficiency virus 1. Kind of data set: Antiviral activity against HIV1 clade C isolate 4110 infected in human H9 cells assessed as inhibition of viral replication. The data set is classed as functional, organism-based. The note with it: Human immunodeficiency virus 1, clade C isolate 4110, H9. The procedure, abridged:
as §5

Data set [15] concerns Human immunodeficiency virus 1. As to the kind of experiment: Antiviral activity against HIV1 clade D isolate 1649 infected in human H9 cells assessed as inhibition of viral replication. The note with it: Human immunodeficiency virus 1, clade D isolate 1649, H9. It counts as functional, organism-based. The procedure, abridged: as §5
For data set [16], the system named is Human immunodeficiency virus 1. Kind of data set: Antiviral activity against HIV1 clade A/E isolate 2165 infected in human H9 cells assessed as inhibition of viral replication. The data set is classed as functional, organism-based. The note with it: Human immunodeficiency virus 1, clade A/E isolate 2165, H9. Put shortly:
as §5

In data set [17] the test system is Human immunodeficiency virus 1. As to the kind of experiment: Antiviral activity against HIV1 clade F isolate 2338 infected in human H9 cells assessed as inhibition of viral replication. It counts as functional, organism-based. The note with it: Human immunodeficiency virus 1, clade F isolate 2338, H9. The procedure, abridged:
as §5

Data set [18] relates to Human immunodeficiency virus 1. As to the kind of experiment: Antiviral activity against HIV1 clade G isolate 3187 infected in human H9 cells assessed as inhibition of viral replication. It counts as functional, organism-based. The note with it: Human immunodeficiency virus 1, clade G isolate 3187, H9. Put shortly:
as §5

Data set [19] relates to Hepatitis B virus. Kind of data set: Antiviral activity against Hepatitis B virus infected in human HuH7 cells assessed as reduction in viral DNA level treated day 3 to day 8 post transfection by real time quantitative PCR analysis. The data set is classed as functional, organism-based. The settings on record: Huh-7.
The subject of data set [20] is Human alphaherpesvirus 1. Kind of data set: Antiviral activity against Herpes simplex virus type 1 KOS infected in HEL cells assessed as inhibition of virus-induced cytopathic effect. The data set is classed as functional, organism-based. The note with it: Human alphaherpesvirus 1, KOS. The procedure, abridged:
(§6)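 Confluent HEL cell monolayers inoculated with 100 CCID50 of virus. Compounds added after a 1–2 h adsorption period. Virus-induced cytopathic effect scored microscopically at 3 days post infection as % of untreated controls. EC50 derived from graphical plots.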

Data set [21] concerns Human alphaherpesvirus 1. As to the kind of experiment: Antiviral activity against TK-deficient and ACR-resistant Herpes simplex virus type 1 KOS infected in HEL cells assessed as inhibition of virus-induced cytopathic effect. It counts as functional, organism-based. The settings on record: Human alphaherpesvirus 1, KOS. Put shortly:
as §6

Data set [22] deals with Human alphaherpesvirus 2. As to the kind of experiment: Antiviral activity against Herpes simplex virus type 2 G infected in HEL cells assessed as inhibition of virus-induced cytopathic effect. The data set is classed as functional, organism-based. The settings on record: Human alphaherpesvirus 2, strain G. The procedure, abridged: as §6
The subject of data set [23] is Vaccinia virus. As to the kind of experiment: Antiviral activity against Vaccinia virus infected in HEL cells assessed as inhibition of virus-induced cytopathic effect. The data set is classed as functional, organism-based. The note with it: Orthopoxvirus vaccinia. Put shortly: as §6
A short description of data set [24]: Cytotoxicity against human HEL cells assessed as alteration in cellular morphology by microscopic analysis. It counts as cell-based. The procedure, abridged: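 Uninfected confluent Vero, CrFK, HEL or HeLa cultures incubated with serial compound dilutions (up to 200 μM) for the same period as the antiviral assays. Minimal toxic concentration is the lowest giving microscopically detectable alteration of cell morphology.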

The nature of data set [25]: Cytotoxicity against human HuH7 cells. The data set is classed as cell-based. The settings on record: Huh-7 cells.
Data set [26] can be described thus: Cytotoxicity against human HepAD38 cells. The data set is classed as cell-based.
Data set [27] can be described thus: as §1. The note with it: CCRF-CEM (CEM) cells. The data set is classed as cell-based, CCRF-CEM. The procedure, abridged: as §2
Data set [28] in a line: Cytotoxicity against […]-activated human H9 cells on day 7 by MTT assay. It counts as cell-based. The procedure, abridged:
as §4

Data set [29] deals with Hepatitis B virus. As to the kind of experiment: Antiviral activity against Hepatitis B virus infected in human HepAD38 cells assessed as reduction in viral DNA level after 6 days by real time quantitative PCR analysis. The data set is classed as functional, organism-based. The note with it: HePAD38, 144 h. The procedure, abridged: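 Tetracycline-regulated HepAD38 cells (5 × 10^5) induced after 2–3 days by PBS wash and feeding with medium lacking tetracycline and G418, with or without compound. Medium changed at day 3. Intracellular HBV DNA quantified by TaqMan Q-PCR at day 6 post induction against a full-genome plasmid standard curve, expressed as % of untreated. Actives retested.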

As to `Nc1ncnc2c1ncn2CCOCP(=O)(S)OP(=O)(O)OP(=O)(O)O` (stereo not given), the IC50 in data set [1] was found to be 6.8 µM.
With `Nc1ncnc2c1ncn2CCOCP(=O)(O)O` [ADEFOVIR], the EC50 came out at 5.5 µM in data set [2]; 7 µM in [3]; 1.1 µM in [5]; 7.9 µM in data set [6]; 3.2 µM in data set [7]; 17.8 µM in data set [9]. The EC50 in [10] came to 3.51 µM; in data set [11], 1.02 µM; in data set [12] it was 1.85 µM; in [13] it was 1.45 µM; in [14], 2.74 µM; in [15] it was 0.32 µM. Also, the EC50 in data set [16] came to 0.32 µM; in data set [17] it was 0.19 µM; in [18] it was 0.22 µM; in data set [19] it was 6 µM; in data set [20] it was 89 µM; in [21], 20 µM. Also, the EC50 in data set [22] is 20 µM; in data set [23], greater than 200 µM. For the same molecule, the CC50 in data set [4] was 85 µM; in [25], greater than 150 µM; in data set [26], greater than 150 µM. Moreover, the 50% cytotoxic concentration (CC50) at 7 day in [8] was greater than 30 µM. In addition, the MCC in [24] is greater than 200 µM.
With `Nc1ncnc2c1ncn2CCOCP(=O)(O)OP(=O)(O)OP(=O)(O)O`, the IC50 in data set [1] was 7 µM.
`C[C@H](Cn1cnc2c(N)ncnc21)OCP(=O)(S)OP(=O)(O)OP(=O)(O)O` (stereo not given in full): the 50% inhibitory concentration (IC50) in [1] amounted to 13.9 µM.
As for `C[C@H](Cn1cnc2c(N)ncnc21)OCP(=O)(O)O` [TENOFOVIR ANHYDROUS], the 50% effective concentration (EC50) came out at 4.1 µM in [2]; 7.1 µM in [3]; 0.23 µM in data set [5]; 8.3 µM in [6]; 3.4 µM in [7]; 5.61 µM in [9]. For the same molecule, the EC50 in data set [10] turned out to be 0.24 µM; in [11], 1.25 µM; in data set [12] it was 0.69 µM; in data set [13], 0.34 µM; in [14], 0.83 µM; in data set [15] it was 0.1 µM. Also, the EC50 in data set [16] was 0.51 µM; in [17], 0.04 µM; in [18], 0.15 µM; in data set [29], 2.3 µM; in data set [20], greater than 200 µM; in data set [21] it was greater than 200 µM. For the same molecule, the EC50 in [22] and in data set [23] was greater than 200 µM each time. Besides, the CC50 in data set [27] is greater than 250 µM; in [25], greater than 150 µM; in data set [26] it was greater than 150 µM. In addition, the half-maximal cytotoxic concentration (CC50) at 7 day in data set [8] and in data set [28] was greater than 100 µM in each case. The MCC in data set [24] was greater than 200 µM.
Turning to `C[C@H](Cn1cnc2c(N)ncnc21)OCP(=O)(O)OP(=O)(O)OP(=O)(O)O`, the half-maximal inhibitory concentration (IC50) in data set [1] came to 11.3 µM.

(Values after ChEMBL document CHEMBL1828528, “Acyclic nucleoside thiophosphonates as potent inhibitors of HIV and HBV replication” (Eur J Med Chem, 2011).)
